We go through two compounds from ChEMBL document CHEMBL1153954, “Promiscuous aggregate-based inhibitors promote enzyme unfolding” (J Med Chem, 2009).

The target in test [1] is AmpC (Escherichia coli) (UniProt Q83TT7). Briefly: Inhibition of Escherichia coli AmpC assessed as induction of protein unfolding measured by trypsin mediated degradation of compound-AmpC enzyme complex at 100 uM after 4 hrs by gel electrophoresis. The procedure, abridged:
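AmpC (0.5 μM) was preincubated 5 min with or without 100 μM aggregator in 50 mM KPi, pH 7.0, 1% DMSO final. Trypsin (0.01 or 0.025 mg/mL) was then added, and digestion ran at room temperature for 0, 15, 30 min, 1 h or 4 h. Samples were boiled in DTT-containing loading buffer and the AmpC band was followed by SDS-PAGE.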

For test [2] the target is unchanged. Briefly: Inhibition of Escherichia coli AmpC assessed as induction of protein unfolding measured by trypsin mediated degradation of compound-AmpC enzyme complex at 250 uM after 15 mins by gel electrophoresis. The essentials: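 AmpC β-lactamase (0.5 μM) in 50 mM KPi, pH 7.0, with or without aggregator at 250 μM (1% DMSO final). Trypsin (0.01 or 0.025 mg/mL) added after 5 min. Digestion ran at room temperature for 0 min to 4 h. Samples were boiled 2 min in DTT-containing loading buffer, run on SDS-PAGE, and the β-lactamase band was scored against compound-free enzyme.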

Activity calls are given as the source filed them. No cut-off for these calls is given here.

Chain of AmpC (Escherichia coli) (Q83TT7 as listed by the source): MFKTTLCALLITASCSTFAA

In the case of `CCCCCCNC(=O)Nc1ccc(S(=O)(=O)Nc2ccc(CCNC[C@H](O)COc3ccc(O)cc3)cc2)cc1`, the outcome at AmpC (Escherichia coli) [1] was Active.

For `Nc1c(/N=N/c2ccc(-c3ccc(/N=N/c4cc(S(=O)(=O)O)c5ccccc5c4N)cc3)cc2)cc(S(=O)(=O)O)c2ccccc12`, on AmpC (Escherichia coli) [2], the outcome was Active.
